Compound activity deposited in PubChem by several laboratories.
An excerpt weighted towards active compounds, which were near 9.4% of everything screened.
CSC inhib – blocks cancer stem cells. cancer stem cell-like cells viability, luminescence. inhibition, % at 7.5 µM. hit rate 1.1% among 300,000. AID 2717; in the data active means inhibition above about 75%; inconclusive means no clear call, values can overlap the other calls; tested in HMLE shEcad cells
Beta apoptosis – beta cell apoptosis inhibition; INS-1E cytokine-induced death, ATP luminescence, 48 h; percent of positive-control rescue, neutral wells zero; protection from apoptosis, % (test concentration not listed); hit rate 0.8% among 300,000; AID 435005;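 active means Every replicate reaches about 75%, or at least half do and their mean reaches it too, limit read from the data; inconclusive means At least half of replicates reach the limit but their mean does not; inactive means Under half of replicates reach the limit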;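 further: higher means more ATP so stronger rescue from cytokine killing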
Lmaj promast – reduces viability of Leishmania major promastigotes | resazurin fluorescence viability | inhibition, % at 10 µM | hit rate 9% among 200,000 | AID 1063; in the data active means inhibition above about 50%;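 further: promastigotes grown with compound for 44 hours at 28 °C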
Mdm2 MdmX PPI – human Mdm2/MdmX binding inhibition; inhibition, % at 8 µM; O15151+Q00987; SaOS-2 split-luciferase Mdm2/MdmX complementation, luminescence; hit rate 3% among 330,000;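 active means inhibition of at least 50% at 8 µM in the primary screen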
T cruzi inh – blocks replication of Trypanosoma cruzi; hit rate 1.4% among 300,000; T. cruzi beta-gal in NIH3T3, luminescence, 90 h; inhibition, % (concentration not given with the values); AID 1885;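 active means mean inhibition across valid replicates above about 55%, limit read from the data; inconclusive means mean below that limit but half or more replicates reach it; inactive means mean below it, under half of replicates reach it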;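 further: signal also drops with host cell toxicity which is not excluded here; higher percent means less beta-gal luminescence so fewer parasites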
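System: NIH/3T3 fibroblasts plus reporter T. cruzi. Medium: DMEM plus 2% FBS. Probe or stimulus: 5000 reporter trypomastigotes per well. Compound: single 50 nL compound addition per well in DMSO. Incubation: co-culture of at least 90 h after 3 h attachment. Detection: GalScreen β-gal luminescence, detergent lysis, 60 min. Evaluation: parasite load inhibition, %.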
SKKanGAS inh – inhibitors of SKKanGAS S. pyogenes growth in kanamycin (SK-promoter or general growth effect); inhibition, % at 7.5 µM; hit rate 1.3% among 300,000; BacTiter-Glo, 6 h;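 active means mean replicate score, as percent of positive control median, at least 50; inconclusive means mean below 50 but one replicate at or above 50; inactive means mean and every replicate below 50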;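 further: strain carries kanamycin resistance gene driven by streptokinase promoter and grows in 40 µg/ml kanamycin; loss of luminescence reflects streptokinase promoter inhibition or plain growth inhibition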
Each line names hits and unclear results; the compound was inactive in the other large screens.

O=c1c2ccccc2c(C=NCc2ccccn2)c(O)n1-c1ccccc1	none
C[C@]12CC[C@@H]3c4ccc(O)cc4CC[C@H]3[C@@H]1CC[C@@H]2OC(=O)CCC1CCCC1	SKKanGAS inh 111 (no result: Lmaj promast)
COc1cccc2sc(N3CCN(C(=O)c4ccc([N+](=O)[O-])o4)CC3)nc12	none (no result: Lmaj promast)
COc1cc(NC(=O)c2ccc(F)cc2)c(OC)cc1Cl	none (no result: Beta apoptosis)
O=C1CC(N2CCN(C/C=C/c3ccccc3)CC2)C(=O)N1CCc1ccccc1 (stereo unspecified)	Lmaj promast 93
Cc1nn(-c2ccccc2)c(Cl)c1C(=O)OCC(=O)NCCc1ccc(S(N)(=O)=O)cc1	none (no result: CSC inhib, Beta apoptosis, Lmaj promast, T cruzi inh, SKKanGAS inh)
CCOC(=O)Cc1csc(NC(=O)c2c(O)c3ccccc3n(CC(C)C)c2=O)n1	Lmaj promast 79.3
CCOC(=O)C1CCN(C(=O)c2cc3cc(Br)ccc3oc2=O)CC1	none (no result: CSC inhib)
COc1cc(C(=O)OCC(=O)Nc2ccc(C(C)=O)cc2)ccc1OCC(=O)N1CCOCC1	Lmaj promast 66
O=C(/C=C/c1ccccc1)NC(=S)NNC(=O)c1cccnc1	Lmaj promast 55
COc1cccc(NC(=S)N(Cc2ccc(Cl)cc2)Cc2ccc(C(=O)O)cc2)c1	none
CC1CCCN(C(=O)C(=O)c2cn(CC(=O)N3CCCCCC3)c3ccccc23)C1 (stereo unspecified)	T cruzi inh 62 (no result: CSC inhib, Lmaj promast)
Cc1cc(S(=O)(=O)N2CCN(c3c(C)cccc3C)CC2)ccc1F	none
O=C(NCCCN1CCCCC1)c1ccc2c(=O)n(CCc3ccccc3)c(=O)[nH]c2c1	Lmaj promast 57
O=C1CC(SC(=Nc2ccccc2)Nc2ccccc2)C(=O)N1c1ccc(Cl)c(Cl)c1 (stereo unspecified)	Lmaj promast 66, T cruzi inh 55, SKKanGAS inh 72
COC(=O)C1=C(C)N(C)C(=O)NC1c1c(O)ccc2ccccc12 (stereo unspecified)	none (no result: Lmaj promast)
C=C(C)C1CC=C(C)/C(=N/NC(=O)c2ccc(NC(=O)CCC)cc2)C1 (stereo unspecified)	Lmaj promast 100 (no result: CSC inhib)
Cc1ccc(S(=O)(=O)c2c(N)n(Cc3ccco3)c3nc4ccccc4nc23)cc1C	Lmaj promast 91
Cc1ccc(S(=O)(=O)N2CCN(C(=O)COC(=O)/C=C/c3ccccc3F)CC2)c(C)c1	none (no result: CSC inhib, Lmaj promast, T cruzi inh, SKKanGAS inh)
CCCCOc1ccc(C(=O)NNC(=S)NC(=O)CC)cc1	Beta apoptosis 79, Lmaj promast 93, SKKanGAS inh 97 (no result: Mdm2 MdmX PPI)
COc1ccc(-c2nc(CN3CCN(Cc4cccc(Cl)c4)CC3)c(C)o2)cc1	T cruzi inh 56 (no result: Lmaj promast)
C=C(C)C1CC=C(C)/C(=N/Nc2ccccc2[N+](=O)[O-])C1 (stereo unspecified)	none
Cc1ccc(NC(=O)COC(=O)c2nn(-c3ccc(Cl)cc3)cc2O)cc1	none (no result: Lmaj promast, T cruzi inh, SKKanGAS inh)
O=C(Nc1ccc2c(c1)CCC2)c1ccc(F)c(S(=O)(=O)N2CCOCC2)c1	Lmaj promast 78
CCc1ccc2nc3nc(C)cc(C)c3c(N)c2c1	Lmaj promast 101
Cc1c(NC(=O)Nc2cc(F)c(F)cc2Cl)c(=O)n(-c2ccccc2)n1C	none (no result: Lmaj promast)
Fc1ccc(Cn2nnnc2C(c2ccc(Cl)cc2)N2CCSCC2)cc1 (stereo unspecified)	Lmaj promast 98.8
CCN1/C(=C/c2ccc3cc(C)ccc3[n+]2C)Sc2ccc3sccc3c21	Lmaj promast 100.5 (no result: CSC inhib, Beta apoptosis, Mdm2 MdmX PPI, T cruzi inh, SKKanGAS inh)
COc1ccc(C(C[N+](=O)[O-])C2(c3ccc(OC)c(OC)c3)C(=O)c3ccccc3C2=O)cc1 (stereo unspecified)	CSC inhib 89, Lmaj promast 100 (no result: Mdm2 MdmX PPI)
COc1cc(/C=N/n2nnnc2Nc2ccccc2)cc(OC)c1OC	none
CC(C)(C)c1ccc(OCC(=O)NNC(=S)NC(=O)c2ccccc2[N+](=O)[O-])c(Br)c1	SKKanGAS inh 100
Cc1ccc(NC(=O)C2C3CCCC2C3c2ccccc2)c(C)c1 (stereo unspecified)	Lmaj promast 84
CCCCCC(=O)Nc1cccc(-c2nc3ncccc3o2)c1	Lmaj promast 67
Cc1ccc(S(=O)(=O)N2CCN(C(=O)COC(=O)CCOc3ccccc3C)CC2)c(C)c1	none (no result: CSC inhib, Beta apoptosis, Lmaj promast, T cruzi inh, SKKanGAS inh)
CCOc1ccc(N(CC(=O)N/N=C/c2cccnc2)S(C)(=O)=O)cc1	none
O=C1CCC(C(=O)N2CCCCO2)CN1Cc1ccc(Cl)cc1 (stereo unspecified)	none (no result: Lmaj promast)
CCn1c(Cc2ccccc2)nnc1SCc1cccc(C(=O)O)c1	Lmaj promast 60.9
Cc1ccc(NC(=O)NCC2CCN(Cc3cccc(Cl)c3)CC2)c(Cl)c1	Lmaj promast 84.4
CC(C)c1ccc(O)c(NC(=S)NC(=O)c2cccnc2)c1	none
CCCCN(C)CC(O)Cn1cc(/C=C/C(=O)c2cccs2)c2ccccc21 (stereo unspecified)	Lmaj promast 69 (no result: Mdm2 MdmX PPI)
O=C(Nc1ccc(Cl)cc1)N(Cc1cccnc1)Cc1ccco1	Lmaj promast 92, T cruzi inh 61
CC(C)Cn1c2c(c(O)c(C(=O)Nn3c(Cc4ccccc4)nc4ccccc4c3=O)c1=O)CCCC2	Lmaj promast 73.8
Fc1ccc(C2CC(c3cccs3)=NN2C(=S)Nc2ccccc2)cc1 (stereo unspecified)	Lmaj promast 53
COC(=O)c1ccc(Nc2nnc(-c3ccc(C)c(S(=O)(=O)NCC4CCCO4)c3)c3ccccc23)cc1 (stereo unspecified)	Lmaj promast 92
O=C(/C=C/c1cn(CC(O)CN2CCCCCC2)c2ccccc12)c1cccs1 (stereo unspecified)	Lmaj promast 100
CC(=O)N1N=C(c2cccs2)CC1c1ccc(Br)cc1 (stereo unspecified)	none (no result: Lmaj promast)
CCOC(=O)c1c(C)c(-c2ccccc2)n(CC(=O)NCCCN(CC)CC)c1C	Lmaj promast 51
CCOC(=O)c1ccc(NC(=O)c2sc3nc4n(c(=O)c3c2C)CCC4)cc1	SKKanGAS inh 62 (no result: Beta apoptosis, Lmaj promast)
CC(=O)OC[C@H]1O[C@@H](O[C@H]2C[C@]3(C)C(C[C@@H](O)C4C([C@]5(C)CC[C@@H](C(C)(C)O)O5)CC[C@]43C)[C@@]3(C)CC[C@H](O)C(C)(C)C23)[C@H](O[C@@H]2O[C@@H](C)[C@H](O)[C@@H](O)[C@H]2O)[C@@H](O)[C@@H]1O (stereo partly specified)	none (no result: Lmaj promast, T cruzi inh, SKKanGAS inh)
COc1ccc(NC(=S)NC(NC(=O)c2cccc(C)c2)C(Cl)(Cl)Cl)c([N+](=O)[O-])c1 (stereo unspecified)	none (no result: T cruzi inh, SKKanGAS inh)
Cc1cccc(C(=O)NC(=S)NNC(=O)c2ccc(Cl)cc2)c1	SKKanGAS inh 105 (no result: Mdm2 MdmX PPI)
COc1ccc(C(=O)Nc2ccccc2-c2nnn(CC(=O)Nc3ccc4c(c3)OCCO4)n2)cc1	SKKanGAS inh 66
Cn1c(CCC(=O)OCC(=O)NCc2ccc3c(c2)OCO3)nc(=O)c2ccccc21	none
CC(C)(C)NC(=O)CN(Cc1ccccc1)S(=O)(=O)c1ccccc1	none (no result: Lmaj promast)
Cc1cc(O)ccc1NC(=S)NC(=O)c1cncc(Br)c1	SKKanGAS inh 74 (no result: Lmaj promast)
O=S(=O)(Nc1ccc(N=Nc2ccc(O)c3ccccc23)cc1)c1ccccc1	CSC inhib 79, Lmaj promast 86, SKKanGAS inh 96
N#CC1=C2N=C(N)c3c(sc4c3CCCCC4)N2C2=C(C(=O)CCC2)C1c1ccccc1 (stereo unspecified)	none
COc1ccc(S(=O)(=O)N2CCOCC2)cc1NC(=O)C1CC1	none (no result: Lmaj promast, T cruzi inh, SKKanGAS inh)
Cc1ncc(CN2CCC(N3CCC(C(=O)N4CCCC4)CC3)CC2)s1	none (no result: Lmaj promast)
Cc1ccc(Cl)cc1Nc1nc(-c2sc(NC(=O)c3cccc(Cl)c3)nc2C)cs1	none
